Km data for 1 protein are collected here from ChEMBL document CHEMBL2157866, “Virtual screening and computational optimization for the discovery of covalent prolyl oligopeptidase inhibitors with activity in human cells” (J Med Chem, 2012).

What is called Km is the substrate concentration at which the rate is half of its maximum.

Substrate in data set [1]: Cc1cc(=O)oc2cc(NC(=O)[C@@H]3CCCN3C(=O)CNC(=O)OCc3ccccc3)ccc12
Nature of the data set: Activity of human recombinant POP incubated for 30 mins by fluorimetric assay. Put shortly: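 Recombinant human POP/PREP stock diluted in PBS containing 1 mg/mL BSA. Increasing Z-Gly-Pro-AMC concentrations added; fluorescence (ex/em 360/460 nm) followed for 30 min at 37 °C. KM determined graphically from a double-reciprocal Michaelis–Menten plot.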

Substrate in data set [2]: Cc1cc(=O)oc2cc(NC(=O)[C@@H]3CCCN3C(=O)CNC(=O)OCc3ccccc3)ccc12
Nature of the data set: Activity of POP in human LNZ308 cell extracts incubated for 30 mins by fluorimetric assay. Put shortly:
(§1)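 Confluent cell monolayers lysed in PBS with 0.1% Triton X-100. Increasing Z-Gly-Pro-AMC concentrations added; fluorescence increase (ex/em 360/460 nm) recorded for 30 min at 37 °C. KM read graphically from a double-reciprocal Michaelis–Menten plot.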

Substrate in data set [3]: Cc1cc(=O)oc2cc(NC(=O)[C@@H]3CCCN3C(=O)CNC(=O)OCc3ccccc3)ccc12
Nature of the data set: Activity of POP in human LN18 cell extracts incubated for 30 mins by fluorimetric assay. The procedure, abridged: as §1

Substrate in data set [4]: Cc1cc(=O)oc2cc(NC(=O)[C@@H]3CCCN3C(=O)CNC(=O)OCc3ccccc3)ccc12
Nature of the data set: Activity of POP in human LN229 cell extracts incubated for 30 mins by fluorimetric assay. The procedure, abridged: as §1

Substrate in data set [5]: Cc1cc(=O)oc2cc(NC(=O)[C@@H]3CCCN3C(=O)CNC(=O)OCc3ccccc3)ccc12
Nature of the data set: Activity of POP in human HCEC cell extracts incubated for 30 mins by fluorimetric assay. The procedure, abridged: as §1

B1: Prolyl endopeptidase (Homo sapiens), P48147 (protein)
chain: MLSLQYPDVYRDETAVQDYHGHKICDPYAWLEDPDSEQTKAFVEAQNKITVPFLEQCPIRGLYKERMTELYDYPKYSCHFKKGKRYFYFYNTGLQNQRVLYVQDSLEGEARVFLDPNILSDDGTVALRGYAFSEDGEYFAYGLSASGSDWVTIKFMKVDGAKELPDVLERVKFSCMAWTHDGKGMFYNSYPQQDGKSDGTETSTNLHQKLYYHVLGTDQSEDILCAEFPDEPKWMGGAELSDDGRYVLLSIREGCDPVNRLWYCDLQQESSGIAGILKWVKLIDNFEGEYDYVTNEGTVFTFKTNRQSPNYRVINIDFRDPEESKWKVLVPEHEKDVLEWIACVRSNFLVLCYLHDVKNILQLHDLTTGALLKTFPLDVGSIVGYSGQKKDTEIFYQFTSFLSPGIIYHCDLTKEELEPRVFREVTVKGIDASDYQTVQIFYPSKDGTKIPMFIVHKKGIKLDGSHPAFLYGYGGFNISITPNYSVSRLIFVRHMGGILAVANIRGGGEYGETWHKGGILANKQNCFDDFQCAAEYLIKEGYTSPKRLTINGGSNGGLLVAACANQRPDLFGCVIAQVGVMDMLKFHKYTIGHAWTTDYGCSDSKQHFEWLVKYSPLHNVKLPEADDIQYPSMLLLTADHDDRVVPLHSLKFIATLQYIVGRSRKQSNPLLIHVDTKAGHGAGKPTAKVIEEVSDMFAFIARCLNVDWIP
Turning to B1, the Km in data set [1] was 8.5 µM; in data set [2] it was 8.1 µM; in data set [3], 8.5 µM; in data set [4] it was 6.7 µM; in data set [5], 7 µM.
